Measured values gathered from unrelated publications.
Compare with care: the assays were run in different laboratories.
Observed: cell growth or viability

Structure (SMILES)	cell line	test	conditions	endpoint	value
N[C@H]1CC[C@H](N[C@@H]2C[C@H]2c2ccccc2)CC1	TF-1a	resazurin	96 h	EC50	0.09 nM
COc1cc(Nc2nccc(-c3cnn4nc(OC)ccc34)n2)cc(C(F)(F)F)c1	SAOS-2	ATP luminescence	–	IC50	320 nM
Cc1nc(NC(=O)N2CCC[C@H]2C(N)=O)sc1-c1ccnc(C(C)(C)C(F)(F)F)c1	HCC1954	–	5 days	EC50	1130 nM
COc1ccc(-c2c(-c3ccc(C#N)c(F)c3)nc(N3CCC(N)CC3)n(C)c2=O)cc1F	TF-1a	resazurin	96 h	EC50	7.87 nM
CC1(C)C(=O)NC2=C1C(=O)C(=O)c1ccccc12	FaDu	–	72 h	IC50	4200 nM
CN1CCN(C(=O)[C@H](CCCN[C@@H]2C[C@H]2c2ccc(F)cc2)NC(=O)c2ccc(-n3ccnn3)cc2)CC1	TF-1a	resazurin	96 h	EC50	31.1 nM
COc1ccc2c(c1OC)C(=O)O[C@@H]2[C@H]1c2c(cc3c(c2OC)OCO3)CCN1C	FaDu	–	72 h	IC50	15200 nM
CC/C(=C(\c1ccccc1)c1ccc(OCCN(C)C)cc1)c1ccccc1	CAPAN-1	ATP luminescence	72 h	EC90	28.4 µM
CC(C)C[C@H](NC(=O)[C@H](Cc1ccccc1)NC(=O)c1cnccn1)B(O)O	J82	ATP luminescence	–	IC50	10 nM
CC(=O)Nc1cccc(-n2c(=O)n(C3CC3)c(=O)c3c(Nc4ccc(I)cc4F)n(C)c(=O)c(C)c32)c1	SW-620	resazurin	6.25 nM, 72 h	viability	38.8%
